Compound activity (PubChem)
This is a sample that favours compounds with a hit; in the whole collection about 3.3% have one here.
SENP8 block-1: blocks the human protease SENP8 | Q96LD8 | hit rate 1.2% among 330,000 | AID 2540 | purified SENP8, Z-RLRGG-aminoluciferin cleavage, luminescence | inhibition, % at 10 µM; in the data active = inhibition above about 50%
NRP1-CendR mod: NRP-1/CendR interaction modulation | O14786 | FAM-RPARPAR peptide binding to NRP-1, fluorescence polarization | inhibition, % at 25 µM | hit rate 0.85% among 360,000 | AID 602438;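 active = inhibition or corrected inhibition above about 18%, plus a signal ratio from 0.5 to 1.5, limit read from the data, passing the limit was not always enough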
Target sequence (O14786 whole entry, looked up): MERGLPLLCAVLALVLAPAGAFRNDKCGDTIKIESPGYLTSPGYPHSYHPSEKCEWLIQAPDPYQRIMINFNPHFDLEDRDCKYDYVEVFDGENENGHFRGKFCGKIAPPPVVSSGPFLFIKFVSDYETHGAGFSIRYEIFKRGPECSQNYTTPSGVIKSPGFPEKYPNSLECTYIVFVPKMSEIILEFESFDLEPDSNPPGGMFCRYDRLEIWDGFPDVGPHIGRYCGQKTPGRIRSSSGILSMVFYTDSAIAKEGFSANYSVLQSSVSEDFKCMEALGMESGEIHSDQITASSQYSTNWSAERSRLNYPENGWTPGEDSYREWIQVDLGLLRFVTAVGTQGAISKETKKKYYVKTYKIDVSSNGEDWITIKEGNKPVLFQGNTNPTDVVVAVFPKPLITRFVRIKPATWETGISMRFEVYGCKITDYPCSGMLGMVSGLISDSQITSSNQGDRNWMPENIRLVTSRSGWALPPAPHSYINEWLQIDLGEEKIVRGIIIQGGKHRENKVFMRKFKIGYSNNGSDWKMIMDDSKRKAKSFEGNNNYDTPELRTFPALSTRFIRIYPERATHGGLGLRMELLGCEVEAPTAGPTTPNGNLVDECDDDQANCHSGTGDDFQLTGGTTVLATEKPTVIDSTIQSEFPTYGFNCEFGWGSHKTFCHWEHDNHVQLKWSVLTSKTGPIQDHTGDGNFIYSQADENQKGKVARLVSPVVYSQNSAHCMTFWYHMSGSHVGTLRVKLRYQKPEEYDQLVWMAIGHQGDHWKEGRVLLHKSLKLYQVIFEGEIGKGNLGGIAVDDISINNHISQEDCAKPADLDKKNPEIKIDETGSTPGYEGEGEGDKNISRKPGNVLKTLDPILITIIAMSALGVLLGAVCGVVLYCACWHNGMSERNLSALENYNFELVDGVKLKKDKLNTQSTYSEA
SENP6 block: inhibitors of human SENP6 protease | Recombinant SENP6 catalytic domain, aminoluciferin luminescence | Q9GZR1 | AID 2599 | hit rate 1.8% among 330,000 | inhibition, % at 10 µM;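 active = inhibition above about 50% at the single tested dose, limit read from the data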;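 also: plate controls were DMSO wells with enzyme for no effect and DMSO wells lacking enzyme for full effect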
SENP7 inh: blocks the human protease SENP7 | Q9BQF6 | recombinant SENP7, Z-RLRGG-aminoluciferin luminescence, 40 min | inhibition, % at 5 µM | hit rate 1.5% among 330,000 | AID 434973;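 active = inhibition above about 50% at the single test dose, limit read from the data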;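 also: plate controls were DMSO with enzyme for no effect and no enzyme buffer wells for full effect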
SENP1 FRET inh: inhibitors of human SENP1 SUMO protease catalytic domain; Q9P0U3; recombinant SENP1 catalytic domain, CyPet-SUMO1-YPet FRET cleavage; inhibition, % at 10 µM; hit rate 0.21% among 360,000;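 active = inhibition at least 30% at 10 µM, raw YFP signal under a set limit, fluorescence ratio 0.5 to 1.5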;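 also: 0% = enzyme with DMSO and 100% = no enzyme wells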
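Assay system – human recombinant His6-tagged SENP1 catalytic domain enzyme · Input – SENP1 enzyme, 20 pM final · Buffer or medium – Tris pH 8 buffer plus EDTA, NaCl, BME, BSA, NP40, catalase · Schedule – 50 min reaction at room temperature · Technique – FRET read of cyan and yellow fluorescence · Control set – no-enzyme wells low, DMSO-plus-enzyme wells high control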
SENP8 block-2: SENP8 (human) protease inhibition. hit rate 0.64% among 360,000. recombinant SENP8, Nedd8 substrate fluorescence. Q96LD8. inhibition, % at 20 µM. AID 602440; in the data active = inhibition mostly above about 40%, no sharp cut-off; inactive = mostly below about 27%
The depositor's hits bear a star; / = not tested or not shown.

SMILES	SENP8 block-1	NRP1-CendR mod	SENP6 block	SENP7 inh	SENP1 FRET inh	SENP8 block-2
COc1ccc(/C=C/c2nc(-c3ccccc3O)n[nH]2)cc1	93*	-16	96*	95*	-3	-58
O=C(CSc1nc2[nH]ncc2c(=O)[nH]1)Nc1cc(C(F)(F)F)ccc1Cl	/	-1	/	/	0	6
COc1ccc(CNC(=O)CCc2c[nH]c3ccccc23)cc1	-5	27*	-36	-3	0	10
CC(=O)N1CCSc2ccc(S(=O)(=O)Nc3ccc(C)cc3)cc21	0	22*	-2	4	2	11
COc1cccc(CC(=O)OCC(=O)NC(=O)c2ccc(OC(F)F)cc2)c1	-4	1	-6	8	0	0
CCCCOc1ccc(C(=O)N/C(=C/C=C/c2ccccc2)C(=O)O)cc1	4	21*	-12	-2	19	12
O=NN(CC(=O)NNc1ccccc1)CC(=O)NNc1ccccc1	/	-16	/	/	3	25
COc1ccc2c(c1OC)C(=O)N(c1ccc(C)cc1)C2	-8	-7	-38	4	3	-24
O=C(O)c1ccccc1NS(=O)(=O)c1ccc(N/N=C/c2ccc(O)c(O)c2)c([N+](=O)[O-])c1	/	9	/	/	1	53*
CC(C)CNC(=O)/C=C/C=C/CCCC/C=C/c1ccc2c(c1)OCO2	-1	25*	-3	-4	3	11
COc1ccc(NS(=O)(=O)c2ccc(C)c(C(=O)NCc3ccccc3CN3CCCC3)c2)cc1	/	0	/	/	0	8
CCOC(=O)CC(=O)Nc1ncnc2c1C(c1ccccc1)c1c(ccc3ccccc13)O2 (stereo unspecified)	-15	24*	-5	-6	-4	-13
Cc1cc(/C=C2\SC(=S)N(Cc3ccco3)C2=O)c(C)n1-c1ccccc1	-13	-149	-4	-9	-27	2
C[C@@H]1CN([C@H](C)CO)C(=O)CCCn2nncc2CO[C@@H]1CN(C)C(=O)CCC(F)(F)F	/	27*	/	/	2	0
Cn1cc(-c2cc(C(=O)O)on2)cn1	-12	25*	-13	-5	0	20
COc1cccc(C(O)c2ncc(-c3ccccc3)[nH]2)c1 (stereo unspecified)	/	-8	/	/	-1	5
CC(C)n1cnc2cc(NCc3nc4ccccc4n3C)ccc21	25	2	62*	47	-14	-10
O=C1/C(=C/c2ccc(Br)cc2)Oc2cc(O)ccc21	53*	-123	56*	21	-22	-299
COc1ccc([C@H]2CC(=O)C[C@@H](CCn3cc(-c4ccc(F)cc4)nn3)O2)cc1	/	-1	/	/	-1	16
O=C(O)CCNc1cc(N2CCN(C(=O)c3ccco3)CC2)c2noc3c2c1C(=O)c1ccccc1-3	36	-115	51*	35	99	70*
Cc1ccc(NC(=O)c2ncn(CCCNCCCc3ccccc3)n2)cc1C	/	33*	/	/	1	11
Cc1ccc(N=CC2=C(O)CC(C)(C)CC2=O)nc1	-3	24*	-4	-1	-2	-28
C/C(=N\NC(=O)c1cc2ccccc2cc1O)c1cc2ccccc2o1	-9	-15	10	-9	29	-132
CC1(C(=O)NCc2ccc3c(c2)OCO3)CCN1Cc1csc2ccccc12 (stereo unspecified)	/	-3	/	/	1	16
O=C1/C(=C/c2ccco2)SC(=S)N1CC1CCCO1 (stereo unspecified)	3	-40	-26	10	-3	42*
SMILES	SENP8 block-1	NRP1-CendR mod	SENP6 block	SENP7 inh	SENP1 FRET inh	SENP8 block-2
CC(=O)Nc1ccc(NC(=O)Cc2ccc(S(=O)(=O)N3CCCCC3)cc2)cc1	-5	-13	-1	3	-1	-4
CCc1ccc2c(c1)C(=O)c1ccccc1C2=O	79*	3	78*	83*	2	20
CC(C)NC(=O)C1(C)CCCN1C/C=C/c1ccccc1 (stereo unspecified)	/	-4	/	/	-4	3
CCCCNc1c(-c2ccc(F)cc2)nc2nc(C)cc(C)n12	/	-8	/	/	-10	-20
COc1cc2c(c(OC)c1OC)C(=O)CO2	/	18*	/	/	-1	-36
CCOC(=O)C1=CCN(S(=O)(=O)c2ccc(C)cc2)C1c1ccc(CC)cc1 (stereo unspecified)	/	-8	/	/	-1	19
CCOC(=O)[C@@H](C)N(C(=O)OC(C)(C)C)S(=O)(=O)N(Cc1ccccc1)[C@H](C(=O)OC)C(C)C	/	5	/	/	-1	14
COc1cccc2c(=O)c3cccc(N)c3[nH]c12	4	33*	20	6	-27	-365
CCOc1ccc(NC(=O)Nc2nc3ccc(S(C)(=O)=O)cc3s2)cc1	2	5	-7	2	1	-36
COC(=O)[C@@]1(C(C)C)N=C(c2cc(OC)c(OC)c(OC)c2)[C@]2(O1)C(=O)Nc1ccc(F)cc12	/	7	/	/	-6	0
COc1ccc(-c2csc(N(CCCN(C)C)C(=O)c3ccc(Br)cc3)n2)cc1	6	22*	-11	-4	1	18
O=C1C(Cl)=C(NCCCO)C(=O)c2ccccc21	28	12	41	41	0	83*
CC1(Oc2ccccc2-c2ccn[nH]2)CCN(Cc2ccc(OC(F)(F)F)cc2)C1 (stereo unspecified)	/	-14	/	/	0	6
COc1ccc(S(=O)(=O)N(C)CC(=O)N2CCCCC2)cc1Cl	2	27*	-12	5	0	13
CC1(C(=O)NC2CCCC2)CCC(=O)N1CCCn1ccnc1 (stereo unspecified)	/	13	/	/	3	12
N#CC(C#N)=C1c2cc(S(=O)(=O)NCCO)ccc2-c2ccc(S(=O)(=O)NCCO)cc21	4	7	-4	5	33*	24
C[C@@H]1Cc2[nH][nH]c(=O)c2[C@H](C)O1	/	4	/	/	1	16
O=c1cc(CO)oc(C(Nc2ccccn2)c2ccccc2Cl)c1O (stereo unspecified)	-7	26*	-7	-3	2	12
CCCCNC(=O)CSc1nc2ccc(C)cc2[nH]1	-5	35*	-24	-3	4	10
O=C1NC[C@@H](CCCCN2C[C@H](Cc3ccccc3)N(CC3CCCCC3)C(=O)C2=O)N(CC2CCCCC2)C1=O	/	3	/	/	1	4
OC(c1ccc(F)c(F)c1)c1nc(-c2cccc(F)c2)cs1 (stereo unspecified)	/	6	/	/	4	6
COc1ccc(N2C(=O)C3[C@@H](C2=O)C2(Cl)C(Cl)=C(Cl)C3(Cl)C2(OC)OC)cc1 (stereo partly specified)	3	27*	-24	7	2	7
Fc1ccc2cnc(-c3cccnc3)cc2c1	-6	-5	2	5	2	6
Oc1ccc(/C=N/N=C(c2ccccc2)c2ccccc2)c(O)c1O	/	-14	/	/	-32	34*
CCCCCn1c(-c2ccco2)nc2nc3ccccc3nc21	-12	-19	-6	-1	-36	-482
